Test results published in ChEMBL document CHEMBL2176879, “Identification of HIV-1 inhibitors targeting the nucleocapsid protein” (J Med Chem, 2012).
pEC50, pKi: −log10 of the molar value. Active and inactive are the calls of the source.

Assays:
[1] = system: Human immunodeficiency virus 1; assay: Antiviral activity against HIV1 LAI infected in human CD4+ T cells assessed as reduction of p24 positive T cells at 200 nM treated 3 days before infection measured after 9 days by flow cytometry analysis; type: functional; conditions: Human immunodeficiency virus 1, LAI, T-cell
[2] = Inhibition of HIV1 NL4-3 N-terminal GST-tagged nucleocapsid protein interaction to FAM-labeled SL-2 DNA expressed in Escherichia coli BL21DE3 by fluorescence polarisation assay; design: species or system Human immunodeficiency virus 1
[3] = system: Human immunodeficiency virus 1; assay: Binding affinity to HIV1 Gag protein assessed as change in melting temperature using SYPRO orange by differential scanning fluorimetry analysis
Method in brief: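 5 μM GST-Gag incubated with 5X SYPRO Orange and 5 μM compound in 5 mM HEPES pH 7.5, 150 mM NaCl; heated 35–94 °C at 1 °C/min. Tm from Boltzmann sigmoid fit; ΔTm of 2 °C taken as hit threshold.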

[4] = system: Human immunodeficiency virus 1; assay: Displacement of FAM-labeled SL-2 from HIV1 NL4-3 N-terminal GST-tagged nucleocapsid protein-FAM-labeled SL-2 complex expressed in Escherichia coli BL21DE3 by EMSA analysis
Method in brief: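 Pre-formed complex of GST-p2-NC with fluorescein-labeled SL-2 DNA (15 μM protein, 0.5 μM DNA in PBS, 10 nM ZnCl2) incubated with compound, resolved by native PAGE; free/bound probe quantified by fluorescence gel scanning.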

SUP-T1 [5] = assay: Cytotoxicity against human SupT1 cells at 0.1 uM after 7 days by Trypan Blue dye exclusion analysis; type: cell-based; conditions: sup-t1, 168 h
Method in brief: (§1)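 SupT1 T cells in RPMI1640 with 10 % FBS, 2 mM L-glutamine, 0.1 mM NEAA, 1 mM sodium pyruvate, penicillin/streptomycin, at 37 °C and 5 % CO2. Compounds were dissolved in DMSO and incubated with the cells for several days. Viability was read as dead vs. viable cells by Trypan Blue dye exclusion, counted under a microscope.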

SUP-T1 [6] = assay: Cytotoxicity against human SupT1 cells at 1 uM by Trypan Blue dye exclusion analysis; type: cell-based; conditions: sup-t1, 1 µM; method in brief: as §1
[7] = system: Human immunodeficiency virus 1; assay: Binding affinity to HIV1 NL4-3 N-terminal GST-tagged nucleocapsid protein expressed in Escherichia coli BL21DE3 by resonant waveguide grating-based SRU BIND assay
Method in brief: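 GST-p2-NC (NL4-3, E. coli BL21DE3(pLysS), GSH-purified) immobilized at 5 μM on aldehyde-activated optical biosensor; compounds added at 25 μM in PBS, 1 % DMSO; peak wavelength shift followed over time at room temperature; stoichiometry from expected PWV using ligand/receptor MW ratio and target activity.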

SUP-T1 [8] = assay: Cytotoxicity against human SupT1 cells at 10 uM after 7 days by Trypan Blue dye exclusion analysis; type: cell-based; conditions: sup-t1, 168 h
SUP-T1 [9] = assay: Cytotoxicity against human SupT1 cells at 0.1 to 1 uM after 7 days by Trypan Blue dye exclusion analysis; type: cell-based; conditions: sup-t1, 168 h
[10] = system: Human immunodeficiency virus 1; assay: Antiviral activity against HIV1 NL4-3 infected in human HeLa cells assessed as drecrease of p24 antigen level after 2 days by CFAR; type: functional, organism-based; conditions: Human immunodeficiency virus 1, NL4-3, HeLa, 48 h
Method in brief: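 2×10^5 HeLa cells in Opti-MEM given increasing compound concentrations (1 % DMSO controls); after 2 days transiently transfected with 1 μg pNL4-3 plasmid by lipofection. Virus production quantified as p24, expressed relative to DMSO controls; three independent transfections, mean ± s.d.; EC50 derived.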

SUP-T1 [11] = assay: Cytotoxicity against human SupT1 cells at 30 uM after 6 days by Trypan Blue dye exclusion analysis; type: cell-based; conditions: sup-t1, 144 h; method in brief: as §1

SMILES	inhibition at 0.2 µM [1]	pKi [2]	ΔTm [3]	Activity [4]	Activity (SUP-T1 [5])	Activity (SUP-T1 [6])	Activity [7]	Activity (SUP-T1 [8])	Activity (SUP-T1 [9])	pEC50 [10]	Activity (SUP-T1 [11])
O=C1ON=C(c2ccccc2)/C1=C/c1ccc2c(c1)OCO2	33%	7.70	6.3 °C	Active	0%	> 70%	Active	> 90%	–	–	–
CCOc1ccc(/C=C(\C)[N+](=O)[O-])cc1OC	50%	7.85	2.2 °C	Active	0%	–	Active	> 90%	< 3%	6.49	–
O=C1NC(=S)S/C1=C\c1cc([N+](=O)[O-])ccc1Sc1ccc(C(F)(F)F)cn1	0%	7.14	2.4 °C	Active	0%	> 70%	Active	> 90%	–	–	–
COc1cccc(/C=C2\SC(=S)C(N)C2=O)c1OC (configuration not stated)	43%	7.74	4.8 °C	Active	0%	–	Active	–	< 3%	5.46	> 70%
C/C(=C\c1ccc2c(c1)OCO2)[N+](=O)[O-]	18%	7.66	3.4 °C	Active	0%	> 70%	Active	> 90%	–	–	–
